Laboratory results from ChEMBL document CHEMBL4732207, “Design, Synthesis and Structure-Activity Relationship Studies of Glycosylated Derivatives of Marine Natural Product Lamellarin D” (Eur J Med Chem, 2021).
Converted amounts (≈) assume the structure as drawn. The source made the active and inactive calls. No cut-off for these calls is given here.

Legend:
[1] = test system: HGC-27; experiment: Cytotoxicity against human HGC-27 cells assessed as reduction in cell viability incubated for 72 hrs by MTT assay; type: functional, cell-based; details: HGC-27, 72 h
In short: (§1)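 Cells resuspended in DMEM plus 10% FBS and seeded at 5 000 cells/well. They were incubated overnight at 37 °C in 5% CO2, then exposed to serial dilutions for 72 h at 37 °C. Medium was replaced with fresh medium containing 0.5 mg/mL MTT for 4 h, formazan dissolved in DMSO, and A540 read. Proliferation = A540 treated/control ×100%. IC50 is the concentration inhibiting proliferation by 50%.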

[2] = test system: A549; experiment: Cytotoxicity against human A549 cells assessed as reduction in cell viability incubated for 72 hrs by MTT assay; type: functional, cell-based; details: A549, 72 h; in short: as §1
[3] = test system: HCT-116; experiment: Cytotoxicity against human HCT-116 cells assessed as reduction in cell viability incubated for 72 hrs by MTT assay; type: functional, cell-based; details: HCT-116, 72 h; in short: as §1
[4] = test system: MDA-MB-231; experiment: Cytotoxicity against human MDA-MB-231 cells assessed as reduction in cell viability incubated for 72 hrs by MTT assay; type: functional, cell-based; details: MDA-MB-231, 72 h; in short: as §1
[5] = test system: HepG2; experiment: Cytotoxicity against human HepG2 cells assessed as reduction in cell viability incubated for 72 hrs by MTT assay; type: functional, cell-based; details: HepG2, 72 h; in short: as §1
[6] = Aqueous solubility of compound in deionized water by HPLC-HRMS analysis; type: physicochemical; details: buffer
[7] = molecular target: T1, DNA topoisomerase 1 (Homo sapiens) (UniProt P11387); experiment: Inhibition of topoisomerase 1 (unknown origin) assessed as reduction in relaxation of supercoiled plasmid pBR322 DNA at 10 uM incubated for 30 mins by agarose gel electrophoresis
T1 sequence (whole entry): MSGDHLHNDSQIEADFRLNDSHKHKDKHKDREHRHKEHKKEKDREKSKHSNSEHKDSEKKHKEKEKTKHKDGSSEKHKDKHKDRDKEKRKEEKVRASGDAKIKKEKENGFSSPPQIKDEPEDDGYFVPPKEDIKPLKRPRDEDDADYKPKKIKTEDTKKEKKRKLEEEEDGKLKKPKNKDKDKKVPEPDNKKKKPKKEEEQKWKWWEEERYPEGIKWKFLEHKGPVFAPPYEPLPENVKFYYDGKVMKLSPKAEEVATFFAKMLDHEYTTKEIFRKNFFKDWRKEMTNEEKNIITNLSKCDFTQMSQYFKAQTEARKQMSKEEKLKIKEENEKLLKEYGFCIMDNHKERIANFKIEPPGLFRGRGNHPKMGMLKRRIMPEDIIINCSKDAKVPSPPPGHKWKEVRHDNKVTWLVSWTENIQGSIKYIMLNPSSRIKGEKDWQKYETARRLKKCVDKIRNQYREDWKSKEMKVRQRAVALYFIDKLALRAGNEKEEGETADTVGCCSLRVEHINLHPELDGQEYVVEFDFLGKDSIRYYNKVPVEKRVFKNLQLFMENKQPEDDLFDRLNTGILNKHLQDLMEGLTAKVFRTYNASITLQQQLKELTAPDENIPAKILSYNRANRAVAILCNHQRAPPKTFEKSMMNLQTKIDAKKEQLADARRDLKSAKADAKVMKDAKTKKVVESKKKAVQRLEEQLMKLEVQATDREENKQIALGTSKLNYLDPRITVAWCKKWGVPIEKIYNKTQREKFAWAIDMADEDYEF
In short: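 Reaction mix held 10X Topo I buffer, supercoiled pBR322 (250 ng), Topo I (2 U) and compound at 10 µM, incubated 37 °C for 30 min. Stopped with 10% SDS, then proteinase K digestion for 30 min. Products run on 1% agarose without stain, post-stained with 4s Green for 50 min and imaged under UV. Read-out is loss of relaxation.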

[8] = test system: MDA-MB-231; experiment: Induction of cell cycle arrest in human MDA-MB-231 cells assessed as increase in accumulation of G2/M phase incubated for 24 hrs by PI staining based flow cytometry analysis; type: functional; details: dose 10-50 nM
In short: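 MDA-MB-231 cells (5 × 10^5) seeded in six-well plates, cultured overnight at 37 °C, then treated at 10, 20 or 50 nM for 24 h. Lamellarin D was the positive control at 20 and 50 nM. Cells were trypsinized, washed twice in PBS and fixed in 70% ethanol overnight at −20 °C. After washing, cells were stained with propidium iodide. Phase distribution was read by flow cytometry.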

[9] = test system: MDA-MB-231; experiment: Induction of apoptosis in human MDA-MB-231 cells at 50 nM incubated for 24 hrs by annexin-V-FITC and PI staining based flow cytometry analysis; type: functional, cell-based

solubility [6]	inhibition [7]	Structure (SMILES)	IC50 [1]	IC50 [2]	IC50 [3]	IC50 [4]	IC50 [5]	Activity [8]	Activity [9]
235.82 nM (≈ 156 ng/mL)	–	COc1cc(-c2c3c4cc(OC)c(O)cc4oc(=O)c3n3ccc4cc(O[C@@H]5O[C@H](CO)[C@H](O)[C@H](O)[C@H]5O)c(OC)cc4c23)ccc1O	0.114 µM	0.013 µM	0.037 µM	0.018 µM	0.048 µM	–	–
257.78 nM (≈ 171 ng/mL)	–	COc1cc(-c2c3c4cc(OC)c(O)cc4oc(=O)c3n3ccc4cc(O[C@@H]5O[C@H](CO)[C@@H](O)[C@H](O)[C@H]5O)c(OC)cc4c23)ccc1O	0.114 µM	0.047 µM	0.014 µM	0.032 µM	0.024 µM	–	–
0.12 nM (≈ 0.0794 ng/mL)	–	COc1cc(-c2c3c4cc(OC)c(O[C@@H]5O[C@H](CO)[C@H](O)[C@H](O)[C@H]5O)cc4oc(=O)c3n3ccc4cc(O)c(OC)cc4c23)ccc1O	0.09 µM	0.02 µM	0.018 µM	0.025 µM	0.058 µM	–	–
0.37 nM (≈ 0.245 ng/mL)	–	COc1cc(-c2c3c4cc(OC)c(O[C@H]5O[C@H](CO)[C@@H](O)[C@H](O)[C@@H]5O)cc4oc(=O)c3n3ccc4cc(O)c(OC)cc4c23)ccc1O	0.137 µM	0.374 µM	0.206 µM	0.316 µM	0.57 µM	–	–
0.41 nM (≈ 0.271 ng/mL)	Active	COc1cc2c(cc1O)oc(=O)c1c2c(-c2ccc(O[C@@H]3O[C@H](CO)[C@@H](O)[C@H](O)[C@H]3O)c(OC)c2)c2c3cc(OC)c(O)cc3ccn21	> 50 µM	> 50 µM	26.2 µM	> 50 µM	42.9 µM	–	–
0.23 nM (≈ 0.152 ng/mL)	–	COc1cc(-c2c3c4cc(OC)c(O)cc4oc(=O)c3n3ccc4cc(O[C@H]5O[C@H](CO)[C@@H](O)[C@H](O)[C@@H]5O)c(OC)cc4c23)ccc1O	0.219 µM	3.24 µM	1.42 µM	1.99 µM	3.88 µM	–	–
2 nM (≈ 1.32 ng/mL)	–	COc1cc(-c2c3c4cc(OC)c(O[C@@H]5O[C@H](CO)[C@@H](O)[C@H](O)[C@H]5O)cc4oc(=O)c3n3ccc4cc(O)c(OC)cc4c23)ccc1O	0.162 µM	0.003 µM	0.01 µM	0.034 µM	0.015 µM	Dose-dependent effect	Active

Further lines, the compound ahead of its results:

Structure (SMILES)	solubility [6]	inhibition [7]	IC50 [1]	IC50 [2]	IC50 [3]	IC50 [4]	IC50 [5]	Activity [8]	Activity [9]
COc1cc2c(cc1O)oc(=O)c1c2c(-c2ccc(O[C@@H]3O[C@H](CO)[C@@H](O)[C@H]3O)c(OC)c2)c2c3cc(OC)c(O)cc3ccn21	–	–	0.224 µM	0.659 µM	0.614 µM	2.11 µM	0.332 µM	–	–
COc1cc2c(cc1O)oc(=O)c1c2c(-c2ccc(O[C@H]3O[C@H](CO)[C@@H](O)[C@H](O)[C@@H]3O)c(OC)c2)c2c3cc(OC)c(O)cc3ccn21	0.14 nM (≈ 0.0926 ng/mL)	Active	31.3 µM	> 50 µM	> 50 µM	> 50 µM	> 50 µM	–	–
COc1cc2c(ccn3c2c(-c2ccc(O[C@@H]4O[C@H](CO)[C@@H](O)[C@H](O)[C@H]4O)c(OC)c2)c2c4cc(OC)c(O[C@@H]5O[C@H](CO)[C@@H](O)[C@H](O)[C@H]5O)cc4oc(=O)c23)cc1O	257.55 nM (≈ 212 ng/mL)	Active	7.22 µM	16.4 µM	6.77 µM	7.37 µM	28.8 µM	–	–
COc1cc(-c2c3c4cc(OC)c(O)cc4oc(=O)c3n3ccc4cc(O[C@@H]5O[C@H](CO)[C@@H](O)[C@H]5O)c(OC)cc4c23)ccc1O	–	–	1.24 µM	4.12 µM	1.28 µM	5.08 µM	0.937 µM	–	–
COc1cc(-c2c3c4cc(OC)c(O[C@@H]5O[C@H](CO)[C@@H](O)[C@H]5O)cc4oc(=O)c3n3ccc4cc(O)c(OC)cc4c23)ccc1O	–	–	0.862 µM	2.86 µM	1.16 µM	2.69 µM	0.627 µM	–	–
COc1cc2c(cc1O)oc(=O)c1c2c(-c2ccc(O[C@@H]3O[C@H](CO)[C@H](O)[C@H](O)[C@H]3O)c(OC)c2)c2c3cc(OC)c(O)cc3ccn21	0.49 nM (≈ 0.324 ng/mL)	Active	16.6 µM	> 50 µM	13.7 µM	> 50 µM	> 50 µM	–	–
COc1cc(-c2c3c4cc(OC)c(O[C@@H]5O[C@H](CO)[C@@H](O)[C@H](O)[C@H]5O)cc4oc(=O)c3n3ccc4cc(O[C@@H]5O[C@H](CO)[C@@H](O)[C@H](O)[C@H]5O)c(OC)cc4c23)ccc1O	182.31 nM (≈ 150 ng/mL)	–	0.074 µM	0.026 µM	0.04 µM	0.036 µM	0.118 µM	–	–
COc1cc2c(cc1O)oc(=O)c1c2c(-c2ccc(O[C@@H]3O[C@H](CO)[C@@H](O)[C@H](O)[C@H]3O)c(OC)c2)c2c3cc(OC)c(O[C@@H]4O[C@H](CO)[C@@H](O)[C@H](O)[C@H]4O)cc3ccn21	96.75 nM (≈ 79.7 ng/mL)	Active	27.1 µM	13.7 µM	5.28 µM	13.3 µM	40.1 µM	–	–
COc1cc(-c2c3c4cc(OC)c(O)cc4oc(=O)c3n3ccc4cc(O)c(OC)cc4c23)ccc1O [LAMELLARIN D]	0.56 nM (≈ 0.28 ng/mL)	Active	0.236 µM	0.004 µM	0.025 µM	0.031 µM	0.088 µM	Dose-dependent effect	–
